Test results: ChEMBL document CHEMBL2440018 (J Med Chem, 2013)
Activity calls are given as the source filed them. The calls are words filed in the database; no cut-off is given here.

Experiments:
[1] = biological target: MMP-2/MMP-9 (Homo sapiens) (UniProt P08253+P14780); assay: Selectivity ratio of Ki for human recombinant MMP-9 catalytic domain to Ki for human recombinant MMP-2
Liver [2] = assay: Half life in rat liver S9 fraction at 10 uM by reversed-phase UPLC/ESI-MRM analysis; type: ADME, subcellular; settings: s9, 10 µM
Summary of the method: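 Male rat liver S9 (1.0 mg) with 0.5 mM NADPH and 10 µM compound (both final) in 50 mM potassium phosphate, pH 7.4, at 37 °C, sampled over time. Aliquots were stopped with acetonitrile containing internal standard, and the supernatant was run by UPLC/ESI-MRM. Half-lives used first-order kinetics on peak-area ratios to internal standard.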

[3] = biological target: T1, Interstitial collagenase (Homo sapiens) (UniProt P03956); assay: Inhibition of human recombinant MMP-1 catalytic domain at 50 uM by fluorescence spectrophotometric analysis relative to control
T1 sequence (whole entry): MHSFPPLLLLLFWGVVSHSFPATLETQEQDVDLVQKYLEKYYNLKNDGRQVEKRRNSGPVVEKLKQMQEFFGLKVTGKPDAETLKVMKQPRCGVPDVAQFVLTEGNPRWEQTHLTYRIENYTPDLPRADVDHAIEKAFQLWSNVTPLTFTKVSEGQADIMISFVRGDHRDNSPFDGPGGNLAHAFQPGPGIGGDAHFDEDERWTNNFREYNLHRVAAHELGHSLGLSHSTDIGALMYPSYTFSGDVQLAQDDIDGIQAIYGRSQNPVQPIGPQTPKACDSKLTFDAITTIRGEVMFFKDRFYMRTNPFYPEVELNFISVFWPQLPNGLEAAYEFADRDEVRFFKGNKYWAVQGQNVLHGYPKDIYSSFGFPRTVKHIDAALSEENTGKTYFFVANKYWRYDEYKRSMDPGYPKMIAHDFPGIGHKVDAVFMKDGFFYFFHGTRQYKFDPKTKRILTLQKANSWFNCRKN

Liver [4] = assay: Metabolic stability in rat liver S9 fraction assessed as formation of {4-[4-(1-Oxo-1lambda4-thiiran-2-ylmethanesulfonyl)-phenoxy]-phenyl}-carbamic acid methyl ester at 50 uM after 30 mins by reversed-phase LC/MS analysis; type: ADME, subcellular; settings: s9, 0.5 h
Summary of the method: (§1)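 50 µM compound was incubated with rat liver S9 (1.0 mg) and 0.5 mM NADPH in 50 mM potassium phosphate, pH 7.4, at 37 °C for 30 min. The reaction was stopped with one volume of acetonitrile and centrifuged. Metabolites in the supernatant were identified by reversed-phase LC/ESI-QTOF mass spectrometry.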

Liver [5] = assay: Metabolic stability in rat liver S9 fraction assessed as formation of 4-(4-(methoxycarbonylamino)phenoxy)benzenesulfinic acid at 50 uM after 30 mins by reversed-phase LC/MS analysis; type: ADME, subcellular; settings: s9, 0.5 h; summary of the method: as §1
[6] = biological target: 72 kDa type IV collagenase (Homo sapiens, UniProt P08253); assay: Inhibition of human recombinant MMP-2 using MOCAcPLGLA2pr(Dnp)AR-NH2 as substrate by fluorescence spectrophotometric analysis
[7] = biological target: T2, Matrilysin (Homo sapiens) (UniProt P09237); assay: Inhibition of human recombinant MMP-7 at 50 uM by fluorescence spectrophotometric analysis relative to control
T2 sequence (whole entry): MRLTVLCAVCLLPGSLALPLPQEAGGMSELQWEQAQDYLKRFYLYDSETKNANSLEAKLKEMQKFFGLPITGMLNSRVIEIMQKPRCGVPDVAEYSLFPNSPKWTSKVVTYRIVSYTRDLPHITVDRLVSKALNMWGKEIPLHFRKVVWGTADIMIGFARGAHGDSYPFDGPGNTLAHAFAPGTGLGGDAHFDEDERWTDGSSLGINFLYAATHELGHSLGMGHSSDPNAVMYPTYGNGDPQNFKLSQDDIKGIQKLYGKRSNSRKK

[8] = biological target: Stromelysin-1 (Homo sapiens) (UniProt P08254); assay: Inhibition of human recombinant MMP-3 catalytic domain at 50 uM by fluorescence spectrophotometric analysis relative to control
[9] = biological target: Matrix metalloproteinase-14 (Homo sapiens, UniProt P50281); assay: Inhibition of human recombinant MMP-14 catalytic domain using MOCAcPLGLA2pr(Dnp)AR-NH2 as substrate by fluorescence spectrophotometric analysis
Liver [10] = assay: Metabolic stability in rat liver S9 fraction assessed as formation of 4-(4-(thiiran-2-ylmethylsulfonyl)phenoxy)aniline at 50 uM after 30 mins by reversed-phase LC/MS analysis; type: ADME, subcellular; settings: s9, 0.5 h; summary of the method: as §1
[11] = biological target: Matrix metalloproteinase-9 (Homo sapiens, UniProt P14780); assay: Inhibition of human recombinant MMP-9 catalytic domain using MOCAcPLGLA2pr(Dnp)AR-NH2 as substrate by fluorescence spectrophotometric analysis
[12] = biological target: MMP-2/MMP-14 (Homo sapiens) (UniProt P50281+P08253); assay: Selectivity ratio of Ki for human recombinant MMP-14 catalytic domain to Ki for human recombinant MMP-2
Brain [13] = assay: AUC (0 to infinity) in C57Bl/6J mouse brain assessed as 4-(4-(thiiran-2-ylmethylsulfonyl)phenoxy)phenol at 25 mg/kg, sc; type: ADME, organism-based; design: time infinity, dose 25 mg/kg, route subcutaneous; settings: in vivo
Summary of the method: (§2)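 Mice were dosed sc once at 25 mg/kg; plasma and perfused brain (n = 3 per time point) were quantified by UPLC/ESI-MRM. AUC0-last came from the mean concentration-time curve by the trapezoidal rule, and AUC0-∞ = AUC0-last + Clast/k. α and β half-lives came from linear regression on the linear portion of the concentration-time data, with t1/2 = ln2/k.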

Neutrophil collagenase = Neutrophil collagenase (Homo sapiens, UniProt P22894); assay: Inhibition of human recombinant MMP-8 catalytic domain using […] as substrate by fluorescence spectrophotometric analysis
Plasma [14] = assay: AUC (0 to last) in C57Bl/6J mouse plasma assessed as 4-(4-(thiiran-2-ylmethylsulfonyl)phenoxy)phenol at 25 mg/kg, sc; type: ADME, organism-based; design: time 0 - last, dose 25 mg/kg, route subcutaneous; settings: in vivo; summary of the method: as §2
Brain [15] = assay: Drug uptake in C57Bl/6J mouse brain assessed as 4-(4-(thiiran-2-ylmethylsulfonyl)phenoxy)phenol measured per mg of tissue at 25 mg/kg, sc measured at 20 mins by reversed phase UPLC/ESI-MRM analysis; type: ADME, organism-based; design: dose 25 mg/kg, route subcutaneous; settings: in vivo
Summary of the method: (§3)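 Female C57Bl/6J mice (6–8 weeks, 16–19 g) received a single 100 µL sc dose equivalent to 25 mg/kg, in 10% DMSO/25% Tween 80/65% water or 80% propylene glycol/20% DMSO. Terminal heparinised vena cava blood gave plasma, and saline-perfused whole brain was taken; n = 3 per time point. Acetonitrile extracts with internal standard were run by UPLC/ESI-MRM against matrix calibration curves, linear 0.05–5 µM.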

Brain [16] = assay: Elimination half life in C57Bl/6J mouse brain assessed as 4-(4-(thiiran-2-ylmethylsulfonyl)phenoxy)phenol at 25 mg/kg, sc; type: ADME, organism-based; design: dose 25 mg/kg, route subcutaneous; settings: in vivo; summary of the method: as §2
Plasma [17] = assay: AUC (0 to infinity) in C57Bl/6J mouse plasma assessed as 4-(4-(thiiran-2-ylmethylsulfonyl)phenoxy)phenol at 25 mg/kg, sc; type: ADME, organism-based; design: time infinity, dose 25 mg/kg, route subcutaneous; settings: in vivo; summary of the method: as §2
Brain [18] = assay: Metabolic stability in C57Bl/6J mouse brain assessed as formation of 4-(4-(thiiran-2-ylmethylsulfonyl)phenoxy)phenol at 25 mg/kg, sc measured at 10 to 240 mins; type: ADME, organism-based; design: dose 25 mg/kg, route subcutaneous; settings: in vivo; summary of the method: as §3
Liver [19] = assay: Metabolic stability in rat liver S9 fraction assessed as formation of Ethyl-carbamic acid 4-[4-(1-oxo-1lambda4-thiiran-2-ylmethanesulfonyl)-phenoxy]-phenyl ester at 50 uM after 30 mins by reversed-phase LC/MS analysis; type: ADME, subcellular; settings: s9, 0.5 h; summary of the method: as §1
Brain [20] = assay: AUC (0 to last) in C57Bl/6J mouse brain assessed as 4-(4-(thiiran-2-ylmethylsulfonyl)phenoxy)phenol at 25 mg/kg, sc; type: ADME, organism-based; design: dose 25 mg/kg, route subcutaneous; settings: in vivo; summary of the method: as §2
[21] = Ratio of AUC in brain to plasma in C57Bl/6J mouse assessed as 4-(4-(thiiran-2-ylmethylsulfonyl)phenoxy)phenol at 25 mg/kg, sc; type: ADME, organism-based; design: dose 25 mg/kg, route subcutaneous
Plasma [22] = assay: Plasma concentration in C57Bl/6J mouse assessed as 4-(4-(thiiran-2-ylmethylsulfonyl)phenoxy)phenol at 25 mg/kg, sc measured at 4 hrs by reversed phase UPLC/ESI-MRM analysis; type: ADME, organism-based; design: dose 25 mg/kg, route subcutaneous; settings: in vivo; summary of the method: as §3
Liver [23] = assay: Metabolic stability in rat liver S9 fraction assessed as formation of 4-(4-(ethylcarbamoyloxy)phenoxy)benzenesulfinic acid at 50 uM after 30 mins by reversed-phase LC/MS analysis; type: ADME, subcellular; settings: s9, 0.5 h; summary of the method: as §1
Brain [24] = assay: Drug uptake in C57Bl/6J mouse brain assessed as 4-(4-(thiiran-2-ylmethylsulfonyl)phenoxy)phenol measured per mg of tissue at 25 mg/kg, sc measured at 4 hrs by reversed phase UPLC/ESI-MRM analysis; type: ADME, organism-based; design: dose 25 mg/kg, route subcutaneous; settings: in vivo; summary of the method: as §3
Plasma [25] = assay: Metabolic stability in C57Bl/6J mouse plasma assessed as formation of 4-(4-(thiiran-2-ylmethylsulfonyl)phenoxy)phenol at 25 mg/kg, sc measured at 10 to 240 mins; type: ADME, organism-based; design: dose 25 mg/kg, route subcutaneous; settings: in vivo; summary of the method: as §3
Plasma [26] = assay: Primary phase half life in C57Bl/6J mouse plasma assessed as 4-(4-(thiiran-2-ylmethylsulfonyl)phenoxy)phenol at 25 mg/kg, sc; type: ADME, organism-based; design: dose 25 mg/kg, route subcutaneous; settings: in vivo; summary of the method: as §2
Plasma [27] = assay: Elimination half life in C57Bl/6J mouse plasma assessed as 4-(4-(thiiran-2-ylmethylsulfonyl)phenoxy)phenol at 25 mg/kg, sc; type: ADME, organism-based; design: dose 25 mg/kg, route subcutaneous; settings: in vivo; summary of the method: as §2
Homo sapiens = organism: Homo sapiens; assay: Selectivity ratio of Ki for human recombinant MMP-8 catalytic domain to Ki for human recombinant MMP-2
Liver [28] = assay: Metabolic stability in rat liver S9 fraction assessed as formation of 4-(4-(thiiran-2-ylmethylsulfonyl)phenoxy)phenol at 50 uM after 30 mins by reversed-phase LC/MS analysis; type: ADME, subcellular; settings: s9, 0.5 h; summary of the method: as §1
Plasma [29] = assay: Plasma concentration in C57Bl/6J mouse assessed as 4-(4-(thiiran-2-ylmethylsulfonyl)phenoxy)phenol at 25 mg/kg, sc measured at 10 mins by reversed phase UPLC/ESI-MRM analysis; type: ADME, organism-based; design: dose 25 mg/kg, route subcutaneous; settings: in vivo; summary of the method: as §3

Chain of 72 kDa type IV collagenase (P08253 whole entry): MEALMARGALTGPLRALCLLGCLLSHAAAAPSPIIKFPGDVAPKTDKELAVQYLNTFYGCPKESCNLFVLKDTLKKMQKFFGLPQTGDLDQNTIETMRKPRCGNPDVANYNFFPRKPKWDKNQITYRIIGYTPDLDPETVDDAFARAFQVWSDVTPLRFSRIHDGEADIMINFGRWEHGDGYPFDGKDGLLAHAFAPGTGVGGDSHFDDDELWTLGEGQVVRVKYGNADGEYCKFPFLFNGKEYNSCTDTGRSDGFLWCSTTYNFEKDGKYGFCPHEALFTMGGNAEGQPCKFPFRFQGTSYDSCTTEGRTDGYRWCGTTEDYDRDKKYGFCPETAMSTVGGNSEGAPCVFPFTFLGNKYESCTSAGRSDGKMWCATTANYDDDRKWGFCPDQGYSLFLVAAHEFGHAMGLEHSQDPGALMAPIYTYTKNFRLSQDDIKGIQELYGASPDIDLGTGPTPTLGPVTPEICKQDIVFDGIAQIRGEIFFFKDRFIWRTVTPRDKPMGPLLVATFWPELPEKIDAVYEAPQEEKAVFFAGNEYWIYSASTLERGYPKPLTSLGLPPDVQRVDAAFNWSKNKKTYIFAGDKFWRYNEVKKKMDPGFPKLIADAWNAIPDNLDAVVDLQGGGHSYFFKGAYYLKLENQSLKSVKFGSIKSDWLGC
Chain of Neutrophil collagenase (P22894 whole entry, the tested form may be a part): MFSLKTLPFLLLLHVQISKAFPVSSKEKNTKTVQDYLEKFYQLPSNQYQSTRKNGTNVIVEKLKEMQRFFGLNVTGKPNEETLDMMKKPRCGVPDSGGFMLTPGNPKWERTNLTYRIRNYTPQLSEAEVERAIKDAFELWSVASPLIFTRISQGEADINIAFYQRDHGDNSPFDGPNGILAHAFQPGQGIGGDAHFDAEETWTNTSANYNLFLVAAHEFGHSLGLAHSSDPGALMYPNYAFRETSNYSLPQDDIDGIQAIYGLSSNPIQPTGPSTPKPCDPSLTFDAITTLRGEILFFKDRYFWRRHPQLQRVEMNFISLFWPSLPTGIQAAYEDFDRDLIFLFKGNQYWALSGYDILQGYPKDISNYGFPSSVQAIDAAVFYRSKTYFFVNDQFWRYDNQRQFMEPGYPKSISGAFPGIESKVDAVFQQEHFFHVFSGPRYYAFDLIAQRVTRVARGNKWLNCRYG
Chain of Matrix metalloproteinase-9 (P14780 whole entry, the tested form may be a part): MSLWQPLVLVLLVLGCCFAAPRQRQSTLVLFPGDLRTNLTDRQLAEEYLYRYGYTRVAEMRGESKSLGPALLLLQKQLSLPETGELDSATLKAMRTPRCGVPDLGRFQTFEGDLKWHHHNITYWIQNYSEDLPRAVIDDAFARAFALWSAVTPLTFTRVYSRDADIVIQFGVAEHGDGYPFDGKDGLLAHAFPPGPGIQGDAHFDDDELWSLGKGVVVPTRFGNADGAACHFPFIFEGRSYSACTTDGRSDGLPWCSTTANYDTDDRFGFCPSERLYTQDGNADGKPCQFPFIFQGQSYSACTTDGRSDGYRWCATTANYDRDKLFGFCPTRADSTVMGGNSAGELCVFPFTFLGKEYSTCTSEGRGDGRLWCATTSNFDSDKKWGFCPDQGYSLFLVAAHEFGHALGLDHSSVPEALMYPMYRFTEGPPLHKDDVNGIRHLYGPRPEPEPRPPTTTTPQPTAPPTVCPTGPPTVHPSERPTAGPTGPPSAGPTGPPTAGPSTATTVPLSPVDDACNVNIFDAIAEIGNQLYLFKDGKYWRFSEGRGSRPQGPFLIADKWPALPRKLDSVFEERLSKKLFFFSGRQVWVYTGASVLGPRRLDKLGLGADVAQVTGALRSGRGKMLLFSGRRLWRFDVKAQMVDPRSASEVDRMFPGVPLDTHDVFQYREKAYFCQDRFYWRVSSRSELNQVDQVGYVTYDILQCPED

Compound: COC(=O)Nc1ccc(Oc2ccc(S(=O)(=O)CC3CS3)cc2)cc1 (stereo not drawn)
- Ratio Ki [1]: 2
- t1/2 (Liver [2]): 0.293 h
- inhibition [3]: inactive
- Stability (Liver [4]): Unstable
- Stability (Liver [5]): Unstable
- Ki [6]: 0.05 µM
- inhibition [7]: inactive
- inhibition [8]: 38%
- Ki [9]: 2.6 µM
- Stability (Liver [10]): Unstable

Compound: CCNC(=O)Oc1ccc(Oc2ccc(S(=O)(=O)CC3CS3)cc2)cc1 (stereo not drawn)
- Ki [11]: 12 µM
- Ratio Ki [12]: 20
- AUC (Brain [13]): 129 pmol·min/mg
- Ratio Ki [1]: 20
- Ki (Neutrophil collagenase): 15 µM
- AUClast (Plasma [14]): 54 µM·min
- t1/2 (Liver [2]): 0.38 h
- Drug uptake (Brain [15]): 1.35 pmol
- inhibition [3]: inactive
- beta t1/2 (Brain [16]): 8.88 h
- AUC (Plasma [17]): 69.9 µM·min
- Stability (Brain [18]): Unstable
- Stability (Liver [19]): Unstable
- AUClast (Brain [20]): 88.8 pmol·min/mg
- Ki [6]: 0.55 µM
- Ratio AUC [21]: 1.64
- concentration (Plasma [22]): 114 nM
- inhibition [7]: inactive
- inhibition [8]: 37%
- Stability (Liver [23]): Unstable
- Drug uptake (Brain [24]): 0.255 pmol
- Stability (Plasma [25]): Unstable
- Ki [9]: 17 µM
- alphat1/2 (Plasma [26]): 41.3 min
- beta t1/2 (Plasma [27]): 7.7 h
- Ratio Ki (Homo sapiens): 20
- Stability (Liver [28]): Unstable
- concentration (Plasma [29]): 1240 nM
